Test results reported in PubChem BioAssay AID522 (The Scripps Research Institute Molecular Screening Center, 2006).
Hit rate of the full screen: of about 65,000 compounds, about 1,200 (1.8%) were called active.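 The calls were made as follows: active = activation above the mean activation of all tested compounds plus 3 SD (cut at about 50% in these data); inactive = the rest.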 Many of the other results were omitted from the sample, so actives are more common in it than they were.

Target: Steroidogenic factor 1 (Homo sapiens) (UniProt Q13285)
Sequence (Q13285 whole entry, looked up, the tested form may be a part): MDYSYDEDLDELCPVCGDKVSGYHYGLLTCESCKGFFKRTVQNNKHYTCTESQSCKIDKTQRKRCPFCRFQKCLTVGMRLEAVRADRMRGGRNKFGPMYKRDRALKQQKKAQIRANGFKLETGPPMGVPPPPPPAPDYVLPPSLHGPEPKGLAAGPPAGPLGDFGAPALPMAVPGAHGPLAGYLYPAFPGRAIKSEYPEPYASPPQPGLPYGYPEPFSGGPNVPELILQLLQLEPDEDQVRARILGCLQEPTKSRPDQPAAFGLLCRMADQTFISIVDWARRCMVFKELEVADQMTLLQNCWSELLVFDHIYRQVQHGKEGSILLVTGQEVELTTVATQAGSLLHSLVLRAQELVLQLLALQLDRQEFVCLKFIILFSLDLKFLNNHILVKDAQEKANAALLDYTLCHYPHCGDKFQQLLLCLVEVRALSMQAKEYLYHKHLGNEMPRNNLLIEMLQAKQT
Test: activators of human SF-1, primary screen, cell-based, CHO-K1, Gal4-SF-1 LBD, luciferase luminescence (AID 522)
Details: CHO-K1 Gal4-SF-1 LBD luciferase reporter; at 10 µM; stronger effect = higher value; % increase over DMSO SF-1-specific signal
Summary of the method: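 Test system: CHO-K1 cells co-transfected with Gal4 DBD–human SF-1 LBD, 5xGal4 luciferase reporter. Quantity: 4,000 cells per well. Compound: 10 µM only. Incubation: compound added 1 h post-seeding, 20 h exposure at 37 °C, 5% CO2. Detection: SteadyLite luciferase luminescence. Replication: one test per compound.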

activation, active:
CCc1nc(Nc2ccc3nccnc3c2)c2oc3ccccc3c2n1 50.3%
COC(=O)c1ccc(NC(=O)c2ccco2)cc1 85.3%
COc1ccc2nc(NC(=O)c3ccc(Br)s3)sc2c1 72.8%
CN(c1ccc(C(=O)NCCC2=CCCCC2)cc1)S(C)(=O)=O 55.4%
O=C(Nc1ccc(NC(=O)c2cccs2)cn1)c1ccco1 73.3%
COc1cccc2sc(Nc3nc(C)c(C(C)=O)s3)nc12 109%
COc1ccc(OCc2ccc(-c3nc4ccccc4c(=O)n3N)o2)cc1 59%
Cc1ccc(Cc2nc(-c3cccc(C)c3)no2)cc1 53.9%
COc1ccc(-c2cc(C(=O)NC(C(=O)O)C(C)C)c(C)o2)cc1OC (stereo unspecified) 56.5%
COc1ccc(-c2cn3ccsc3n2)cc1 53.3%
Cn1c(=NC(=O)c2ccco2)sc2cccc(F)c21 91.8%
CCN(CC)c1ccc(C(=O)OCC(=O)c2ccco2)cc1 53.6%
COc1ccccc1Nc1ncnc2c1oc1ccccc12 91.8%

activation, inactive:
CCOC(=O)C1CCc2nc3ccccc3c(=O)n21 (stereo unspecified) 2.2%
Fc1ccc2nc(N3CCCCC3)sc2c1 43.3%
COc1ccc(C(=O)Nc2ccc(S(=O)(=O)Nc3onc(C)c3C)cc2)cc1OC -3.3%
CCOC(=O)CSc1nnc(CNC(=O)c2ccco2)n1-c1ccc(F)cc1 3.4%
CN(c1ccc(C(=O)N2CCc3ccccc3C2)cc1)S(C)(=O)=O 22.9%
CCOC(=O)c1cnc(SCC(=O)NCc2ccco2)nc1N 19.1%
CC(=O)OC(C(=O)NC1CCCCC1)c1ccccc1 (stereo unspecified) -11.8%
Cn1c(CC(=O)Nc2ccccc2)nnc1SCC(=O)c1ccccc1 4.4%
COC(=O)c1ccc(NC(=O)C(C)N2C(=O)c3ccccc3C2=O)cc1 (stereo unspecified) 11.6%
CS(=O)(=O)c1ccc2nc(NC(=O)C3C4C=CC(C4)C3C(=O)O)sc2c1 (stereo unspecified) 8.1%
CCC(=O)Nc1cccc(NC(=O)c2cccnc2)c1 -0.4%
O=C(COC(=O)c1ccccc1C(=O)c1ccccc1)c1ccco1 -2.1%
O=C(O)CCC(=O)N(Cc1ccco1)c1nc(-c2ccccc2)cs1 9.9%
COC(=O)Cc1cc(=O)n(-c2nc3ccccc3s2)[nH]1 -3%
Cc1ccc(C(c2nnnn2CS(=O)(=O)c2ccc(C)cc2)N2CCC(C(N)=O)CC2)cc1 (stereo unspecified) -4.8%
O=C(c1cccc(C(=O)N2CCc3ccccc32)n1)N1CCc2ccccc21 -0.8%
CCOc1nc(-c2ccc(OC)cc2)ccc1-c1noc(-c2cc(OC)c(OC)c(OC)c2)n1 -8.3%
CC(=O)Nc1ccn(Cc2c(F)cccc2Cl)n1 42.1%
COc1ccc(CCNC(=O)CSc2nc(C)nc3c2oc2ccccc23)cc1OC 27.4%
O=C(Nc1ccc2c(c1)OCCO2)c1ccncc1 20.3%
CCOC(=O)c1c(C)[nH]c(C(=O)NCc2ccccc2OC)c1C 24.8%
CCc1nnc(NC(=O)c2c(O)c3c([nH]c2=O)CCCC3)s1 29.1%
CCc1ccccc1NC(=O)c1cccs1 -5.6%
Cn1c(COc2ccc(Cl)cc2)nc2ccccc2c1=O 45%
CCN(CC)C(=O)CCC(=O)Nc1ccc(C(=O)OC)cc1 -4.8%
CCC1=C/C(=C\c2ccc3c(c2)OCO3)C(=O)S1 0.1%
CC(=O)Oc1ccc(C)cc1N1C(=O)c2ccc(C(=O)O)cc2C1=O -0.3%
Cn1c(/C(C#N)=C2/CCCCCN2)nc2ccccc21 9.6%
c1ccc(Nc2nc(-c3ccncc3)cs2)nc1 36.9%
OC(COc1ccc2ccccc2c1)CN1CCOCC1 (stereo unspecified) 39.4%
O=C(NCc1ccccc1)C1C(=O)N(Cc2ccccc2)C(=O)C1C1(O)CCCC1 (stereo unspecified) -4.5%
CCN1C(=O)c2cccc3c(N)ccc1c23 15.3%
COc1cccc(-n2cc3c(c2-c2ccccc2)c(=O)n(C)c(=O)n3C)c1 -21.1%
NC(=O)COc1ccc2c3c(c(=O)oc2c1)CCCCC3 -7.8%
O=C(CSc1nnc(-c2ccco2)n1Cc1ccccc1)NC(=O)NCc1ccco1 -12.1%
O=C(NCc1ccccn1)c1cc2ccccc2oc1=O 12.4%
Cc1nnc(Sc2nc3c(c(=O)[nH]c(=O)n3C)n2Cc2ccccc2)s1 -15%
CCOC(=O)N1CCN(C(=O)C2CC(c3ccc(F)cc3)=NO2)CC1 (stereo unspecified) -7.2%
CCc1nc(N2CCN(c3nc(C)cc(C)n3)CC2)c2oc3ccccc3c2n1 12%
CCc1nnc(NC(=O)c2ccc(S(=O)(=O)NC3CCCCC3)cc2)s1 6.1%
CCOC(=O)C1CCN(Cc2coc3ccc(Cl)cc3c2=O)CC1 -25.8%
COc1ccc(N(C(=O)c2cccnc2)S(=O)(=O)c2ccc3c(c2)n(C)c(=O)n3C)cc1 -24.3%
CN(C)Cc1c(C#N)c2ccccc2n1C -11.9%
C=C(C)COc1ccc(-c2n[nH]c(C)c2-c2ccccc2OC)c(O)c1 -12.7%
c1ccc(CSc2nnc(-c3ccco3)c(-c3ccco3)n2)cc1 0.5%
O=C(Nc1ncccn1)c1cccs1 18.9%
COc1cc(N=Cc2c(O)[nH]c3ccccc23)cc(OC)c1OC -0.5%
CC(NC(=O)c1cc(-c2ccccc2)on1)c1ccccc1 (stereo unspecified) 1.6%
COc1ccc2c(c1)CCc1c(C(=O)N3CCc4ccccc4C3)noc1-2 2.4%
Cc1ccc(Cn2ccc(NC(=O)C3C4CCC(C4)C3C(=O)O)n2)cc1 (stereo unspecified) 3.1%
O=C(O)Cc1ccc(NC(=O)c2cccs2)cc1 -7.4%
Cc1ccc(S(=O)(=O)Nc2ccc3ncccc3c2)cc1 -16.8%
Cc1ccc(C(=O)Nc2nnc(-c3ccncc3)s2)o1 21.8%
